We go through 15 compounds from ChEMBL document CHEMBL4196158, “New Class of Selective Estrogen Receptor Degraders (SERDs): Expanding the Toolbox of PROTAC Degrons” (ACS Med Chem Lett, 2018).

Experiment [1] deals with MCF7. Description: Antiproliferative activity against human MCF7 cells after 6 days by MTT assay. To be noted: MCF7, 144 h. (Tetrazolium assays rely on reduction of a dye to a coloured formazan, in cell work by metabolically active cells.)
Experiment [2] concerns MCF7. Description: Antiproliferative activity against human MCF7 cells assessed as cell proliferation after 6 days by MTT assay relative to control. It is filed as functional. On the set-up: concentration or dose not given beside the values. Summed up:
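MCF-7 cells kept in complete medium, dosed across a concentration range (log scale ~10^-11 to 10^-5 M) for 6 days; cell density read by MTT. Average ± SEM of 4 measurements, n = 3 unless noted. IC50 taken from dose-response. Efficacy given as relative proliferation rate at highest dose versus vehicle, with the fulvestrant level set to zero.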

Experiment [3] concerns the target T1, Estrogen receptor (Homo sapiens) (UniProt P03372).
T1 sequence (whole entry): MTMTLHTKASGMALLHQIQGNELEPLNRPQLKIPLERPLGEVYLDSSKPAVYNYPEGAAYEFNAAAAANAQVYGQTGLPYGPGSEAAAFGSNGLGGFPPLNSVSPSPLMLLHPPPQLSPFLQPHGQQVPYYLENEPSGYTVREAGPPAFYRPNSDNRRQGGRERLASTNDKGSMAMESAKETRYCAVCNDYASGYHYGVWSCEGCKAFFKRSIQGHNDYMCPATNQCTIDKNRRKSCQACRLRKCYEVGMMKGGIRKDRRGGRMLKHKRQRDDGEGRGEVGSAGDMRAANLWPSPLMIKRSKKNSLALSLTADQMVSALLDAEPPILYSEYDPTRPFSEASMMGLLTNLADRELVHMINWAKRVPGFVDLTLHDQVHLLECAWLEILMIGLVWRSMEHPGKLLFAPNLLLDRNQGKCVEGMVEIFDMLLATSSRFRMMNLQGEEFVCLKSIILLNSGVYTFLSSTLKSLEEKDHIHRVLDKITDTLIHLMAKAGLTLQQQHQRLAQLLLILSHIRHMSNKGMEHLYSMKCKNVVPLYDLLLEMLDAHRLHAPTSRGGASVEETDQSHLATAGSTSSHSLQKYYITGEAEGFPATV
Briefly: Displacement of [3H]estradiol from human full length ERalpha after 18 to 24 hrs by scintillation counting method.

The subject of experiment [4] is MCF7. Description: Proteolysis targeting chimera activity in human MCF7 cells assessed as induction of E3 ubiquitin ligase-mediated ERalpha level after 24 hrs by in-cell Western assay relative to control. The class given is cell-based. On the set-up: concentration or dose not given beside the values. Summed up: (§1)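 MCF-7 cells in stripped medium were dosed across a concentration range (log ~10^-11 to 10^-5 M) for 24 h, and ERα was quantified by in-cell Western. Average ± SEM of 4 measurements, n = 3 unless noted. IC50 derived from the dose-response curve. Efficacy is the ERα level at the highest dose, as % of vehicle control.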

The nature of experiment [5]: Proteolysis targeting chimera activity in human MCF7 cells assessed as induction of E3 ubiquitin ligase-mediated ERalpha degradation by proteasome after 24 hrs by in-cell Western assay. It is filed as cell-based. To be noted: MCF7, 24 h. Summed up: as §1
Experiment [6] deals with T1, Estrogen receptor (Homo sapiens). Description: Antagonist activity at ERalpha in human […] assessed as inhibition of estradiol-induced GREB1 gene expression level at 3 uM after 24 hrs by qRT-PCR method. The class given is cell-based. Summed up:
(§2)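 MCF-7 cells exposed 24 h to 3 µM compound with or without 1 nM estradiol (E2); transcript levels of PgR, pS2 and GREB1 quantified by qRT-PCR.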
For orientation: Quantitative PCR measures a nucleic acid by following its amplification.

For experiment [7] the target is unchanged. Description: Antagonist activity at ERalpha in human […] assessed as inhibition of estradiol-induced PgR gene expression level at 3 uM after 24 hrs by qRT-PCR method. It is filed as cell-based. Summed up: as §2
Experiment [8] has the same target. Description: Antagonist activity at ERalpha in human […] assessed as inhibition of estradiol-induced pS2 gene expression level at 3 uM after 24 hrs by qRT-PCR method. The class given is cell-based. Summed up: as §2
For experiment [9], the system named is MCF7. Description: Proteolysis targeting chimera activity in human MCF7 cells assessed as induction of E3 ubiquitin ligase-mediated ERalpha level after 24 hrs by in presence of proteasome inhibitor MG132 by in-cell Western assay. It is filed as cell-based.

The source made the active and inactive calls. The rule behind the calls is not given here.

A word on the IC50: it is the point on the concentration scale where inhibition reaches its midpoint.

Take `O=C(NCCCCOc1ccc(C(=C2C3CC4CC(C3)CC2C4)c2ccc(O)cc2)cc1)C1CCC(F)(F)CC1`: the IC50 in the experiment on MCF7 [1] was found to be 4 nM. For the same compound, the Activity with MCF7 [2] was 20%; in the experiment with MCF7 [4], 67%. This compound also showed an RBA in [3] of 30%.
In the case of `O=C(NCCCCOc1ccc(C(=C2C3CC4CC(C3)CC2C4)c2ccc(O)cc2)cc1)C1CCCCCC1`, the IC50 in the experiment on MCF7 [1] was found to be 5 nM. The figures for the Activity with MCF7 [2] and in the experiment on MCF7 [4] were 15% and 76%, respectively. The compound also displayed an RBA in experiment [3] of 30%.
As to `C[C@]12CC[C@@H]3c4ccc(O)cc4C[C@@H](CCCCCCCCC[S+]([O-])CCCC(F)(F)C(F)(F)F)[C@H]3[C@@H]1CC[C@@H]2O` (stereo partly specified) [FULVESTRANT], the IC50 (in the experiment on MCF7 [1]; in [5]) was less than 0.1 nM each time. In addition, the Activity with MCF7 [2] worked out at 0%; in the experiment with MCF7 [4], 9%. This compound also displayed an RBA in experiment [3] of 61%.
`CC(C)C[C@H](NC(=O)OC(C)(C)C)C(=O)NCCCCOc1ccc(C(=C2C3CC4CC(C3)CC2C4)c2ccc(O)cc2)cc1`: the IC50 with MCF7 [1] is 36 nM; in experiment [5], 636 nM. The results for the Activity in the experiment on MCF7 [2] and with MCF7 [4] were 20% and 56%, respectively. In [3], this compound gave an RBA of 14%.
Turning to `O=C(NCCCCOc1ccc(C(=C2C3CC4CC(C3)CC2C4)c2ccc(O)cc2)cc1)C1CCC1`, 3 nM corresponded to half-maximal inhibition in the experiment with MCF7 [1] (IC50). Moreover, the Activity is 15% with MCF7 [2] and 69% in the experiment with MCF7 [4]. In addition, the RBA in experiment [3] amounted to 70%.
For `O=C(NCCCCOc1ccc(C(=C2C3CC4CC(C3)CC2C4)c2ccc(O)cc2)cc1)C12CC3CC(CC1C3)C2`, the IC50 came to 12 nM with MCF7 [1] and 2 nM in [5]. Moreover, the Activity in the experiment with MCF7 [2] came to 42%; in the experiment with MCF7 [4], 71%. The same compound had an RBA in experiment [3] of 17%.
Regarding `O=C(NCCOc1ccc(C(=C2C3CC4CC(C3)CC2C4)c2ccc(O)cc2)cc1)C12CC3CC(CC(C3)C1)C2`, in the experiment on MCF7 [1], the IC50 is 17 nM. Moreover, the figures for the Activity in the experiment with MCF7 [2] and in the experiment on MCF7 [4] were 16% and 76%, respectively. In experiment [3], this compound returned an RBA of 21%.
Take `O=C(NCCCOc1ccc(C(=C2C3CC4CC(C3)CC2C4)c2ccc(O)cc2)cc1)C12CC3CC(CC(C3)C1)C2`: the inhibition result in experiment [6], in experiment [7] and in experiment [8] was “Active” throughout. Moreover, the figures for the IC50 (in the experiment with MCF7 [1]; in experiment [5]) were 9 nM and 3 nM, respectively. In addition, the Activity with MCF7 [2] amounted to 13%; in the experiment on MCF7 [4] it was 42%. Besides, in experiment [3], the RBA stood at 26%.
Turning to `CC12CC3CC(C)(C1)CC(C(=O)NCCCCOc1ccc(C(=C4C5CC6CC(C5)CC4C6)c4ccc(O)cc4)cc1)(C3)C2`, the IC50 in the experiment on MCF7 [1] amounted to 5 nM; in experiment [5], 10 nM. The Activity in the experiment on MCF7 [2] was 57%; with MCF7 [4] it was 42%. Also, in experiment [3], the RBA was 6%.
With `O=C(NCCCCOc1ccc(C(=C2C3CC4CC(C3)CC2C4)c2ccc(O)cc2)cc1)[C@@H]1C[C@@H]2C=C[C@H]1C2`, the IC50 came to 9 nM in the experiment on MCF7 [1] and 0.5 nM in experiment [5]. In addition, the Activity is 42% in the experiment on MCF7 [2] and 53% with MCF7 [4]. In [3], this compound yielded an RBA of 37%.
`CC(C)(C)OC(=O)N[C@@H](Cc1c[nH]c2ccccc12)C(=O)NCCCCOc1ccc(C(=C2C3CC4CC(C3)CC2C4)c2ccc(O)cc2)cc1`: the inhibition entry in experiment [6], in experiment [7] and in [8] was “Active” in each case. Moreover, the IC50 was determined as 16 nM in the experiment with MCF7 [1] and 0.5 nM in experiment [5]. For the same compound, the Activity was determined as 16% in the experiment on MCF7 [2] and 45% with MCF7 [4]. For the same compound, the RBA in experiment [3] turned out to be 20%.
As to `O=C(NCCCCOc1ccc(C(=C2C3CC4CC(C3)CC2C4)c2ccc(O)cc2)cc1)C1CCCCC1`, the IC50 was 0.6 nM in the experiment with MCF7 [1] and 0.4 nM in [5]. In addition, the Activity is 13% in the experiment with MCF7 [2] and 35% in the experiment on MCF7 [4]. Besides, the RBA in [3] was 28%. Also, the result in the experiment with MCF7 [9] was inactive.
For the compound `CC(C)(C)OC(=O)N[C@@H](Cc1ccccc1)C(=O)NCCCCOc1ccc(C(=C2C3CC4CC(C3)CC2C4)c2ccc(O)cc2)cc1`, the figures for the IC50 (in the experiment with MCF7 [1]; in experiment [5]) were 7 nM and 307 nM, respectively. The Activity in the experiment with MCF7 [2] is 25%; in the experiment with MCF7 [4] it was 71%. Also, the RBA in experiment [3] came to 14%.
As to `O=C(NCCCCOc1ccc(C(=C2C3CC4CC(C3)CC2C4)c2ccc(O)cc2)cc1)[C@H]1CC[C@H](C(F)(F)F)CC1`, the inhibition entry in experiment [6], in [7] and in experiment [8] was “Active” throughout. Besides, the half-inhibitory concentration (IC50) came out at 0.5 nM in the experiment on MCF7 [1] and 2 nM in [5]. The Activity was determined as 13% with MCF7 [2] and 31% in the experiment on MCF7 [4]. In [3], this compound returned an RBA of 10%.
Regarding `O=C(NCCCCOc1ccc(C(=C2C3CC4CC(C3)CC2C4)c2ccc(O)cc2)cc1)C12CC3CC(CC(C3)C1)C2`, the IC50 in the experiment on MCF7 [1] is 13 nM; in experiment [5], 6 nM. In addition, the figures for the Activity with MCF7 [2] and in the experiment with MCF7 [4] were 13% and 51%, respectively. Besides, the RBA in [3] was 11%.
